Bioassay records deposited in PubChem BioAssay by Broad Institute.
PGC1a acetyl inh: inhibitors of PGC1a acetylation signal, primary screen, cell-based, U2OS, AlphaScreen, inhibitor mode; AlphaScreen anti-acetyl-lysine; with virally co-expressed GCN5 acetyltransferase; 350,000 tested, 0.17% active; inhibition, % at 15.6 µM; AID 651687, 2012;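 active = every replicate shows inhibition of at least 40%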;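 note: 0% = neutral control wells and 100% = positive control wells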
ARNT-TACC3 inh: disruptors of ARNT/TACC3 protein interaction, primary screen, biochemical, AlphaScreen, single concentration | 390,000 tested, 0.66% active | AID 623870, 2012 | AlphaScreen His-ARNT PAS-B/GST-TACC3 binding, luminescence; TACC3 fragment carries E629A point mutation | inhibition, % at 9.99 µM;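 active = mean inhibition of replicates at least 50% and at least half of replicates each reaching 50%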;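 note: 0% = complete ARNT plus TACC3 wells and 100% = ARNT alone without TACC3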
CASP6 VEID inh: human caspase-6 inhibitors, primary screen, biochemical, VEID-R110 fluorescence, single point, set 2; purified caspase-6, Z-VEID-R110 cleavage fluorescence; inhibition, % at 12.5 µM; 350,000 tested, 0.53% active; AID 686996, 2013;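 active = mean inhibition across replicates at least about 35%, with every replicate also reaching that limit, limit read from the data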;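 note: 0% = median of neutral control wells and 100% = no fluorescence left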
Target sequence (P55212 24-179 limits assumed): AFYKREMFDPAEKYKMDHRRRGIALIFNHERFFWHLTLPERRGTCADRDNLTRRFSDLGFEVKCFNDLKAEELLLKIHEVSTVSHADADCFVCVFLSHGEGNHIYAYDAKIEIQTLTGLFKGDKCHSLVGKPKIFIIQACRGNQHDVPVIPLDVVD
Target sequence (P55212 194-293 limits assumed): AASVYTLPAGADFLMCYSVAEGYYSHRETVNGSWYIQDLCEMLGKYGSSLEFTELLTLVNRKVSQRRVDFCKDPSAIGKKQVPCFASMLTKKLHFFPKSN
ERAP1 inh: human ERAP1 aminopeptidase inhibitors, primary screen, biochemical, single point, plate reader | inhibition, % at 10.7 µM | Endoplasmic reticulum aminopeptidase 1 (Homo sapiens), Q9NZ08 | 340,000 tested, 0.15% active | AID 652197, 2013 | recombinant ERAP1, Leu-AMC fluorescence, 60 min;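 active = mean replicate inhibition of at least 30%, or all replicates individually reaching that 30% level; inactive = mean below 30% and not every replicate reaching it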;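 note: 0% = neutral control wells and 100% = L-leucinethiol positive control wells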
S100A4 inh HTS: inhibitors of S100A4-myosin IIA peptide binding, primary screen, biochemical, fluorescence polarization, TAMRA-MyoIIA peptide. Protein S100-A4 (Homo sapiens), P26447. inhibition, % at 10.7 µM. 360,000 tested, 0.14% active;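 active = mean inhibition of at least 70% across replicates, with every replicate also reaching that level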
Target sequence (P26447 whole entry, looked up): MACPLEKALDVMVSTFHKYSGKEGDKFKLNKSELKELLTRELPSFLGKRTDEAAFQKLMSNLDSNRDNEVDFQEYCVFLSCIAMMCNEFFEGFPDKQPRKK
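Test system: S100A4 monomer protein; Medium: HEPES pH 7.2 with CaCl2, KCl, NaCl, DTT, Triton; Probe or stimulus: TAMRA-labelled myosin IIA heavy-chain peptide probe, 5 nM; Doses: one dose per compound; Times: polarization read 5 min after assay mix addition, stable 5–60 min; Benchmarks: neutral control DMSO, positive control TFP.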
Ecoli rRNA inh: reduced GFP signal of wild-type E. coli, primary screen, bacterial rRNA inhibitor project, GFP/RFP fluorescence, OD600, single point; E. coli WT GFP vs humanized-ribosome RFP mutants, 24 h; hits give low values; DMSO median 0, no signal -100; GFP signal change (wild-type ribosome), % (concentration not given with the values); 350,000 tested, 1.6% active; AID 720706, 2013;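 active = significant combined selectivity score with lowered wild-type GFP, culture density cut under 30%, mutant RFP and density less affected; inactive = any of these conditions unmet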
Numbers without * were called inactive; / = not tested or not shown. The list is not random: actives were taken first. Their share in the collection is about 2.4%.

SMILES	PGC1a acetyl inh	ARNT-TACC3 inh	CASP6 VEID inh	ERAP1 inh	S100A4 inh HTS	Ecoli rRNA inh
O=C(CN1CCN(c2ccc(O)cc2)CC1)Nc1cc(S(=O)(=O)N2CCCC2)ccc1Cl	-15	33	2	0	-2	-21*
Cc1ccc(-n2c(O)c(C=Nc3ccccc3-c3n[nH]c(=S)[nH]c3=O)c3ccccc3c2=O)cc1C	-12	1	10	4	2	-38*
O=C(CCN1CCCCC1)NCC[C@@H]1CC[C@@H](NC(=O)c2ccc(F)cc2)[C@H](CO)O1	11	7	-6	-3	33	2
C=CCn1c(SCn2nnc3ccccc3c2=O)nnc1-c1ccc(Br)cc1	-9	3	/	/	/	/
COc1ccc(-c2nn(-c3ccccc3)cc2/C=C/C(=O)N2CCOCC2)cc1OC	-17	6	4	13	0	-24*
CC(C)NC(=O)N(C)C[C@H]1Oc2ncc(C#CCC3CCCC3)cc2C(=O)N([C@H](C)CO)C[C@@H]1C	-5	-25	-6	2	8	4
CCOC(=O)OC[C@@H]1[C@@H]2NC(=O)N(C)[C@@]1(COCc1ccc(OC)cc1)Oc1ccccc12	7	/	0	-1	-9	/
COc1ccc(Cn2c(O)c(C=Nc3ccccc3C(=O)O)c3ccccc3c2=O)cc1	8	24	26	-2	-2	-13
O=C(Cc1ccc(Cl)cc1)Nc1ncc([N+](=O)[O-])s1	/	-5	0	8	1	-48
N=C1S/C(=C\c2ccco2)C(=O)N1c1ccc2c(c1)OCO2	-3	0	13	-18	16	-43*
O=C(C[C@H]1C[C@H]2c3cc(NC(=O)CC4CC4)ccc3O[C@H]2[C@H](CO)O1)NCc1ccc(-c2ccccc2)cc1	1	0	0	11	4	1
CCNC(=O)C[C@@H]1CC[C@@H]2[C@@H](COc3ccc(NC(=O)Nc4ccccc4OC)cc3C(=O)N2C)O1	3	-16	1	-2	-3	1
CSc1ccccc1NC(=O)CN(C)C(=O)/C=C/c1ccccc1	4	/	36*	1	6	-8
O=C(Cc1c(F)cccc1Cl)OCC(=O)N1CCN(c2ccccc2)CC1	-21	-3	1	-1	-5	-21*
O=C(O)c1cccc(-n2cccc2/C=C2\SC(=O)N(Cc3ccccc3F)C2=O)c1	/	6	86*	25	2	-14
COc1ccc(C2=Nc3ccccc3NC(=O)C2N(Cc2ccc(F)cc2)C(=O)c2ccco2)cc1 (stereo unspecified)	-10	/	5	1	-2	-10
O=[N+]([O-])c1cc(Cl)ccc1N1CCN(c2cccc(C(F)(F)F)c2)CC1	-7	13	/	/	/	/
O=C(CSc1nccc(=O)[nH]1)N1c2ccccc2CCc2ccccc21	2	-8	-1	2	-8	-34*
CSCc1cc(C(=O)NC2CC2)c(N)s1	/	/	6	-4	74*	10
O=c1[nH][nH]c2c(N=Cc3ccccc3O)ccc(F)c12	-5	69*	97*	5	0	4
CC(C)NC(=O)N(C)C[C@H]1Oc2ccc(NC(=O)Nc3ccc(F)cc3)cc2CC(=O)N([C@@H](C)CO)C[C@H]1C	2	-7	-1	0	-3	-1
CCOc1ccccc1N1CCN(C(=O)c2ccccc2OCc2c(C)noc2C)CC1	-6	-4	-106	-2	3	-16*
O=C(c1ccccc1)N1CC(=O)N2[C@H](CO)[C@H](c3ccc(C#CC4CC4)cc3)[C@H]2C1	-1	/	-3	1	-1	-1
CC1CCCC(NCC(O)COC(c2ccc(F)cc2)c2ccc(F)cc2)C1C (stereo unspecified)	-20	2	2	-2	-20	-53*
CN1C(=O)c2cc(NC(=O)c3ccc(F)c(F)c3)ccc2OC[C@H]2O[C@H](CC(=O)O)CC[C@@H]21	0	/	/	/	/	1
SMILES	PGC1a acetyl inh	ARNT-TACC3 inh	CASP6 VEID inh	ERAP1 inh	S100A4 inh HTS	Ecoli rRNA inh
C[N+]1(CC(O)COCC2COc3ccccc3O2)CCOCC1 (stereo unspecified)	-16	/	-3	104*	-3	20
O=C1C(N2CCOCC2)=C(n2nnc3ccccc32)C(=O)c2ccccc21	61*	45*	/	/	/	/
Cc1noc(C)c1S(=O)(=O)Nc1ccc2c(c1)C(=O)N([C@H](C)CO)C[C@@H](C)[C@@H](CN(C)CC1CCCCC1)O2	0	6	-5	-1	9	1
COc1ccc(-c2ccc(SCC(=O)c3ccc(F)cc3)nn2)cc1OC	29	-2	-5	-5	0	-21
Cn1cc([N+](=O)[O-])c(C(=O)Nc2ccn(C34CC5CC(CC(C5)C3)C4)n2)n1	/	0	1	1	-7	-26*
Oc1ccc(CN2CCCCC2)c2cccnc12	25	80*	-20	0	-7	-7
C=C(CCC(=O)c1ccccc1)C(=O)c1ccccc1	/	1	61*	-2	1	/
COc1ccc2c3c(n(C)c2c1)[C@@H](CO)N(C(=O)C1CCCC1)CC31CCN(CC2CCCC2)CC1	/	/	-1	1	16	1
CCC(=O)N1[C@H](CO)[C@H](c2ccccc2)C12CN(C(=O)Nc1cccc(OC)c1)C2	3	/	0	2	12	1
CN(C)S(=O)(=O)N1C(=O)c2ccccc2C1=O	2	-15	1	-1	1	11
C[C@@H]1CN([C@@H](C)CO)C(=O)c2cc(NS(=O)(=O)c3ccccc3)ccc2O[C@@H]1CN(C)CC1CC1	/	-1	-2	3	-36	1
CN(C)/C=N/c1nc2ccc3c(c2s1)CCCC3	1	0	/	-1	9	-26*
Cc1noc(C)c1S(=O)(=O)Nc1ccc2c(c1)C(=O)N([C@@H](C)CO)C[C@@H](C)[C@H](CN(C)S(=O)(=O)c1ccccc1)OCCCC[C@H](C)O2	10	-5	4	-1	-11	0
COc1ccc(S(=O)(=O)Nc2ccc3c(c2)C(=O)N([C@H](C)CO)C[C@H](C)[C@@H](CN(C)CC2CC2)OCCCC[C@@H](C)O3)cc1	-1	-1	-7	-1	1	3
O=C(CSc1ccc(-c2ccccn2)nn1)c1ccc(F)cc1	11	39	0	/	-13	9
